The test system of assay [1] is NIH3T3. Kind of assay: Cytotoxicity against mouse NIH/3T3 cells after 48 hrs by SRB assay. It counts as cell-based. The settings on record: NIH3T3, 48 h.
In assay [2] the test system is Bacillus cereus. Kind of assay: Antibacterial activity against Bacillus cereus after 24 hrs by agar dilution method. It counts as functional. (In general: In agar dilution, organisms are placed on agar that contains the substance at set levels.)
Assay [3] concerns Staphylococcus epidermidis. Description: Antibacterial activity against Staphylococcus albus after 24 hrs by agar dilution method. It counts as functional.
Assay [4] relates to Staphylococcus aureus. Kind of assay: Antibacterial activity against Staphylococcus aureus after 24 hrs by agar dilution method. It counts as functional.
The subject of assay [5] is Pseudomonas aeruginosa. Kind of assay: Antibacterial activity against Pseudomonas aeruginosa after 24 hrs by agar dilution method. It counts as functional.
The subject of assay [6] is Escherichia coli. Description: Antibacterial activity against Escherichia coli after 24 hrs by agar dilution method. It counts as functional.
The subject of assay [7] is Radical scavenging activity. Kind of assay: Antioxidant activity assessed as DPPH radical scavenging activity after 30 mins by spectrophotometric analysis. It counts as functional. The gist of the method: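 DPPH radical bleaching followed as loss of absorbance at 517 nm; IC50 derived; mean ± SD, n = 3.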
(In general: Loss of DPPH colour is used to gauge radical scavenging.)

The nature of assay [8]: Antioxidant activity assessed as hydroxyl radical scavenging activity after 1 hr by spectrophotometric analysis. It counts as functional.
Assay [9] is described as follows: Antioxidant activity assessed as superoxide radical anion scavenging activity by spectrophotometric analysis. It counts as functional.

A word on the IC50: it is the point on the concentration scale where inhibition reaches its midpoint. For orientation: MBC means the lowest tested concentration that kills the bacteria rather than only halting them. Read a high MBC as less potent killing. As a reminder, the MIC is the smallest concentration in the dilution series that meets the test's criterion for growth inhibition. One may read the EC50 as the concentration at which the effect is half-maximal.

≈ marks a conversion by molar mass, not a printed value.

For the compound `COc1ccc2[nH]c(-c3ccc(O)c(OC)c3)nc2c1`, in assay [1], the IC50 was over 200 µM. For the same compound, the MBC in [2] and in assay [4] was 200 µM (≈ 54.1 µg/mL) each time. Besides, the MIC in [2] is 50 µM (≈ 13.5 µg/mL); in [3] it was over 200 µM; in assay [4] it was 100 µM (≈ 27 µg/mL); in assay [5], over 200 µM; in assay [6] it was over 200 µM. Moreover, the EC50 in assay [7] was 58 µM; in [8] it was over 200 µM; in assay [9], over 200 µM.
Turning to `COc1ccc2[nH]c(-c3ccc(O)cc3O)nc2c1`, the IC50 in assay [1] is over 200 µM. Further, the MBC in assay [2] came out at 100 µM (≈ 25.6 µg/mL); in assay [3], 200 µM (≈ 51.3 µg/mL); in assay [4], 100 µM (≈ 25.6 µg/mL); in assay [6], 100 µM (≈ 25.6 µg/mL). For the same compound, the MIC was 50 µM (≈ 12.8 µg/mL) in assay [2]; 100 µM (≈ 25.6 µg/mL) in assay [3]; 50 µM (≈ 12.8 µg/mL) in assay [4]; over 200 µM in assay [5]; 6.25 µM (≈ 1.6 µg/mL) in assay [6]. Further, the EC50 in [7] was 129 µM; in assay [8], over 200 µM; in assay [9], 189 µM.
`c1ccc(-c2nc3ccccc3[nH]2)cc1` registered an IC50 in [1] of over 200 µM. The MIC was over 200 µM in assay [2]; over 200 µM in assay [3]; 100 µM (≈ 19.4 µg/mL) in assay [4]; over 200 µM in assay [5]; 6.25 µM (≈ 1.21 µg/mL) in [6]. The MBC was over 200 µM in [4] and 100 µM (≈ 19.4 µg/mL) in assay [6]. Moreover, the 50% effective concentration (EC50) in [7], in [8] and in [9] was over 200 µM throughout.
Take `COc1ccc(-c2nc3ccccc3[nH]2)cc1`: the IC50 in [1] is over 200 µM. Further, the MBC in assay [2] worked out at 100 µM (≈ 22.4 µg/mL); in [3] it was 100 µM (≈ 22.4 µg/mL); in assay [4] it was 1.56 µM (≈ 0.35 µg/mL); in assay [6] it was 50 µM (≈ 11.2 µg/mL). Also, the MIC was 50 µM (≈ 11.2 µg/mL) in assay [2]; 100 µM (≈ 22.4 µg/mL) in [3]; 1.56 µM (≈ 0.35 µg/mL) in assay [4]; over 200 µM in [5]; 12.5 µM (≈ 2.8 µg/mL) in assay [6]. Moreover, the EC50 in assay [7], in assay [8] and in assay [9] was over 200 µM throughout.
Compound `COc1ccc2[nH]c(-c3ccc(O)cc3)nc2c1` returned an IC50 in assay [1] of over 200 µM. Also, the MBC in assay [2] amounted to 200 µM (≈ 48.1 µg/mL); in [4], 200 µM (≈ 48.1 µg/mL); in assay [6], 100 µM (≈ 24 µg/mL). Also, the MIC is 50 µM (≈ 12 µg/mL) in assay [2]; over 200 µM in assay [3]; 100 µM (≈ 24 µg/mL) in assay [4]; over 200 µM in assay [5]; 12.5 µM (≈ 3 µg/mL) in assay [6]. In addition, the EC50 in assay [7], in [8] and in assay [9] was over 200 µM throughout.
On to `COc1ccc(OC)c(-c2nc3cc(OC)ccc3[nH]2)c1`, for which the IC50 in assay [1] was over 200 µM. For the same compound, the MBC is 200 µM (≈ 56.9 µg/mL) in assay [2] and 50 µM (≈ 14.2 µg/mL) in assay [4]. Besides, the MIC in [2] was 100 µM (≈ 28.4 µg/mL); in assay [3], over 200 µM; in [4], 6.25 µM (≈ 1.78 µg/mL); in [5], over 200 µM; in assay [6] it was over 200 µM. The EC50 in assay [7], in [8] and in assay [9] was over 200 µM throughout.
On to `Oc1cccc(-c2nc3ccccc3[nH]2)c1`, for which the IC50 in assay [1] is over 200 µM. Moreover, the MBC was 200 µM (≈ 42 µg/mL) in assay [2], 0.78 µM (≈ 0.164 µg/mL) in assay [4] and 100 µM (≈ 21 µg/mL) in assay [6]. In addition, the MIC was 50 µM (≈ 10.5 µg/mL) in assay [2]; over 200 µM in assay [3]; 0.39 µM (≈ 0.082 µg/mL) in assay [4]; over 200 µM in assay [5]; 12.5 µM (≈ 2.63 µg/mL) in [6]. Also, the EC50 in [7], in assay [8] and in assay [9] was over 200 µM each time.
As to `COc1ccc2[nH]c(-c3ccc(OC)c(OC)c3)nc2c1`, the IC50 in assay [1] was over 200 µM. Also, the MBC in assay [2] is 100 µM (≈ 28.4 µg/mL); in [3], over 200 µM; in [4], 200 µM (≈ 56.9 µg/mL). Besides, the MIC in assay [2] was 25 µM (≈ 7.11 µg/mL); in assay [3] it was 100 µM (≈ 28.4 µg/mL); in assay [4] it was 50 µM (≈ 14.2 µg/mL); in [5], over 200 µM; in [6], over 200 µM. Besides, the concentration giving a half-maximal response (EC50) in assay [7], in assay [8] and in [9] was over 200 µM throughout.
`COc1ccc2[nH]c(-c3ccccc3O)nc2c1` yielded an IC50 in assay [1] of over 200 µM. The minimum bactericidal concentration (MBC) in [2] and in assay [6] was over 200 µM throughout. The MIC in [2] is 200 µM (≈ 48.1 µg/mL); in assay [3] it was over 200 µM; in [4] it was over 200 µM; in [5] it was over 200 µM; in assay [6] it was 100 µM (≈ 24 µg/mL). The figures for the EC50 in [7], in assay [8] and in assay [9] were over 200 µM, 190 µM and 87 µM, respectively.
`O=C(O)c1cn(C2CC2)c2cc(N3CCNCC3)c(F)cc2c1=O` [CIPROFLOXACIN] came in with an IC50 in assay [1] of over 200 µM. The MBC was determined as 0.39 µM (≈ 0.129 µg/mL) in [2]; 0.39 µM (≈ 0.129 µg/mL) in assay [3]; 0.39 µM (≈ 0.129 µg/mL) in assay [4]; 0.78 µM (≈ 0.258 µg/mL) in [5]; 0.39 µM (≈ 0.129 µg/mL) in assay [6]. The MIC in [2] came out at 0.39 µM (≈ 0.129 µg/mL); in assay [3], 0.39 µM (≈ 0.129 µg/mL); in [4], 0.39 µM (≈ 0.129 µg/mL); in assay [5], 0.78 µM (≈ 0.258 µg/mL); in assay [6] it was 0.39 µM (≈ 0.129 µg/mL).
As for `COc1ccc(-c2nc3cc(OC)ccc3[nH]2)c(OC)c1`, in assay [1], the IC50 is over 200 µM. Further, the MIC in assay [2] was over 200 µM; in assay [3], 100 µM (≈ 28.4 µg/mL); in [4], 6.25 µM (≈ 1.78 µg/mL); in assay [5], over 200 µM; in [6], over 200 µM. Moreover, the MBC in assay [3] amounted to 200 µM (≈ 56.9 µg/mL); in assay [4] it was 50 µM (≈ 14.2 µg/mL). The EC50 in [7], in [8] and in assay [9] was over 200 µM throughout.
For the compound `COc1ccc2[nH]c(-c3cccc(O)c3)nc2c1`, the IC50 in [1] was over 200 µM. Besides, the figures for the MBC in assay [2], in assay [4] and in [6] were 200 µM (≈ 48.1 µg/mL), 200 µM (≈ 48.1 µg/mL) and 100 µM (≈ 24 µg/mL), respectively. The MIC in assay [2] is 25 µM (≈ 6.01 µg/mL); in [3], over 200 µM; in [4], 100 µM (≈ 24 µg/mL); in [5], over 200 µM; in [6] it was 12.5 µM (≈ 3 µg/mL). The EC50 in [7], in assay [8] and in assay [9] was over 200 µM each time.
Take `COc1ccc2[nH]c(-c3ccccc3)nc2c1`: in assay [1], the IC50 is over 200 µM. The MBC in assay [2] is 200 µM (≈ 44.9 µg/mL); in assay [6], 100 µM (≈ 22.4 µg/mL). Also, the MIC is 50 µM (≈ 11.2 µg/mL) in assay [2]; over 200 µM in assay [3]; over 200 µM in [4]; over 200 µM in assay [5]; 25 µM (≈ 5.61 µg/mL) in assay [6]. Besides, the EC50 in assay [7], in assay [8] and in assay [9] was over 200 µM throughout.
Compound `Oc1ccc(-c2nc3ccccc3[nH]2)cc1` gave an IC50 in assay [1] of over 200 µM. The MIC in assay [2] was over 200 µM; in assay [3] it was over 200 µM; in [4] it was 12.5 µM (≈ 2.63 µg/mL); in assay [5] it was over 200 µM; in assay [6], 25 µM (≈ 5.26 µg/mL). In addition, the results for the MBC in assay [4] and in assay [6] were 50 µM (≈ 10.5 µg/mL) and 100 µM (≈ 21 µg/mL), respectively. Moreover, the EC50 in assay [7], in [8] and in assay [9] was over 200 µM in each case.
Turning to `Oc1ccccc1-c1nc2ccccc2[nH]1`, the IC50 in assay [1] was over 200 µM. Moreover, the MIC is over 200 µM in assay [2]; over 200 µM in assay [3]; over 200 µM in [4]; over 200 µM in [5]; 25 µM (≈ 5.26 µg/mL) in assay [6]. The MBC in assay [6] came to 100 µM (≈ 21 µg/mL). Further, the values for the half-maximal effective concentration (EC50) in [7], in [8] and in assay [9] were over 200 µM, over 200 µM and 122 µM, respectively.

For the origin of these results see ChEMBL document CHEMBL2396641, “Synthesis, antioxidant, and antimicrobial evaluation of some 2-arylbenzimidazole derivatives” (Bioorg Med Chem Lett, 2013).
